Results reported in ChEMBL document CHEMBL1759986, “Selective α-glucosidase substrates and inhibitors containing short aromatic peptidyl moieties” (Bioorg Med Chem Lett, 2011).
Active and inactive are the calls of the source. The calls are words filed in the database; no cut-off is given here.

Key:
[1] = biological target: T1, Pancreatic alpha-amylase (Sus scrofa) (UniProt P00690); assay: Inhibition of pig alpha-amylase assessed as formation of p-nitrophenol
T1 sequence (whole entry): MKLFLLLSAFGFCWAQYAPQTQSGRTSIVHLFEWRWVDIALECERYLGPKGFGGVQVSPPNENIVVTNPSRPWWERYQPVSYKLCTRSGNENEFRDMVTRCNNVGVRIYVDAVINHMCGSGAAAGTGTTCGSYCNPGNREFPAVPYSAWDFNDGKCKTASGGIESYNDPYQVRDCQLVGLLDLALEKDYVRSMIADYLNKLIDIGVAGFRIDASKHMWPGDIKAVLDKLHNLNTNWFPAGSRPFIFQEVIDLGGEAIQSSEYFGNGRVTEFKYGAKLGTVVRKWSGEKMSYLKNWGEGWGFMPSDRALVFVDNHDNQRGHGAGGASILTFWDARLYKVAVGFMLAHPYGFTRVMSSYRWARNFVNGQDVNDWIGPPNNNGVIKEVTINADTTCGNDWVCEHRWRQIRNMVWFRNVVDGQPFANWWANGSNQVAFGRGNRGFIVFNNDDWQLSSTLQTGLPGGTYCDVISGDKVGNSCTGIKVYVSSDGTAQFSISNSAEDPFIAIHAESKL
Method in brief: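 Screening used each α-amylase with an equimolar mixture of the peptidyl substrate and p-nitrophenyl-α-D-pentaoside. The read-out was the rate of p-nitrophenol formation compared with the chromogenic substrate alone. Each data point was triplicated and averaged.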

[2] = tested on: Salivary alpha-amylase (Homo sapiens); assay: Inhibition of human salivary alpha-amylase assessed as formation of p-nitrophenol
Alpha-glucosidase = biological target: T2, Alpha-glucosidase (Geobacillus stearothermophilus, UniProt P94451); assay: Competitive inhibition of Bacillus stearothermophilus alpha-glucosidase assessed as production of chromogenic p-Nitrphenol measured after 3 mins by HPLC and Michaelis-Menten equation
T2 sequence (P94451 whole entry): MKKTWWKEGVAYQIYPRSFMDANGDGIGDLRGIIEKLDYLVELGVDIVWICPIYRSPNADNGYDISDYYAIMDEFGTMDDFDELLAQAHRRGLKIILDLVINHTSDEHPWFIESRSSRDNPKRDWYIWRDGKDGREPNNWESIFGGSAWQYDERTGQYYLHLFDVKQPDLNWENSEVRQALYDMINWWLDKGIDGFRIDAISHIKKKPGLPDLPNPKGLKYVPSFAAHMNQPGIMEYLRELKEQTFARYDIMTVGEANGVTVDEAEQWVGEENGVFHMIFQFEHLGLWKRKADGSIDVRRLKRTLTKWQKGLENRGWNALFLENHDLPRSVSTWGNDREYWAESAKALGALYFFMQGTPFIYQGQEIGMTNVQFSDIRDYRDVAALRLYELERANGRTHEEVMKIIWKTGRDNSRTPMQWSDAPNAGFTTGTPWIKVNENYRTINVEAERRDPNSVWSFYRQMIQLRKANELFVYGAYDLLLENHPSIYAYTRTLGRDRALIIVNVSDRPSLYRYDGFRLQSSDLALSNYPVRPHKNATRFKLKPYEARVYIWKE
Method in brief: (§1)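 The chromogenic substrate was p-nitrophenyl-α-D-glucopyranoside, with p-nitrophenol formation monitored. Ki was calculated from a Dixon plot. Each measurement was triplicated and averaged.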

[3] = Competitive inhibition of rice alpha-glucosidase assessed as production of chromogenic p-Nitrphenol measured after 3 mins by HPLC and Michaelis-Menten equation; design: species or system Oryza sativa; method in brief: as §1
[4] = substrate: CC(=O)Nc1ccc(O[C@H]2O[C@H](CO)[C@@H](O)[C@H](O)[C@H]2O)cc1; assay: Activity at Bacillus stearothermophilus alpha-glucosidase assessed as production of chromogenic p-acetaminophenyl measured after 3 mins by HPLC Michaelis-Menten equation; settings: Geobacillus stearothermophilus
Method in brief: (§2)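 Alpha-glucosidase from Bacillus stearothermophillus was incubated with the substrate. Km was obtained by Michaelis–Menten kinetics. Vmax, kcat and kcat/Km were reported alongside Km. Each value was measured in triplicate and averaged.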

[5] = substrate: CC(=O)Nc1ccc(O[C@H]2O[C@H](CO)[C@@H](O)[C@H](O)[C@H]2O)cc1; assay: Ratio of Kcat to Km for Bacillus stearothermophilus alpha-glucosidase assessed as production of chromogenic p-acetaminophenyl; settings: Geobacillus stearothermophilus; method in brief: as §2
[6] = substrate: NC(=O)[C@H](Cc1ccc(O)cc1)NC(=O)[C@H](Cc1c[nH]c2ccccc12)NC(=O)CCC(=O)Nc1ccc(O[C@H]2O[C@H](CO)[C@@H](O)[C@H](O)[C@H]2O)cc1; assay: Ratio of Kcat to Km for Bacillus stearothermophilus alpha-glucosidase assessed as production of chromogenic Sp-WY; settings: Geobacillus stearothermophilus; method in brief: as §2
[7] = substrate: O=[N+]([O-])c1ccc(O[C@H]2O[C@H](CO)[C@@H](O)[C@H](O)[C@H]2O)cc1; assay: Ratio of Kcat to Km for Bacillus stearothermophilus alpha-glucosidase assessed as production of chromogenic p-Nitrphenol; settings: Geobacillus stearothermophilus; method in brief: as §2
[8] = substrate: NC(=O)[C@H](Cc1ccc(O)cc1)NC(=O)[C@H](Cc1c[nH]c2ccccc12)NC(=O)CCC(=O)Nc1ccc(O[C@H]2O[C@H](CO)[C@@H](O)[C@H](O)[C@H]2O)cc1; assay: Activity at Bacillus stearothermophilus alpha-glucosidase assessed as production of chromogenic Sp-WY measured after 3 mins by HPLC Michaelis-Menten equation; settings: Geobacillus stearothermophilus; method in brief: as §2
[9] = substrate: O=[N+]([O-])c1ccc(O[C@H]2O[C@H](CO)[C@@H](O)[C@H](O)[C@H]2O)cc1; assay: Activity at Bacillus stearothermophilus alpha-glucosidase assessed as production of chromogenic p-Nitrphenol measured after 3 mins by HPLC and Michaelis-Menten equation; settings: Geobacillus stearothermophilus; method in brief: as §2

| Molecule | inhibition [1] | inhibition [2] | also measured |
| --- | --- | --- | --- |
| O=[N+]([O-])c1ccc(O[C@H]2O[C@H](CO)[C@@H](O[C@H]3O[C@H](CO)[C@@H](O[C@H]4O[C@H](CO)[C@@H](O[C@H]5O[C@H](CO)[C@@H](O[C@H]6O[C@H](CO)[C@@H](O)[C@H](O)[C@H]6O)[C@H](O)[C@H]5O)[C@H](O)[C@H]4O)[C@H](O)[C@H]3O)[C@H](O)[C@H]2O)cc1 | inactive | inactive |  |
| NC(=O)[C@H](Cc1ccccc1)NC(=O)[C@H](Cc1ccccc1)NC(=O)CCC(=O)Nc1ccc(O[C@H]2O[C@H](CO)[C@@H](O[C@H]3O[C@H](CO)[C@@H](O[C@H]4O[C@H](CO)[C@@H](O[C@H]5O[C@H](CO)[C@@H](O[C@H]6O[C@H](CO)[C@@H](O)[C@H](O)[C@H]6O)[C@H](O)[C@H]5O)[C@H](O)[C@H]4O)[C@H](O)[C@H]3O)[C@H](O)[C@H]2O)cc1 | inactive | inactive |  |
| NC(=O)[C@H](Cc1c[nH]c2ccccc12)NC(=O)[C@H](Cc1c[nH]c2ccccc12)NC(=O)CCC(=O)Nc1ccc(O[C@H]2O[C@H](CO)[C@@H](O[C@H]3O[C@H](CO)[C@@H](O[C@H]4O[C@H](CO)[C@@H](O[C@H]5O[C@H](CO)[C@@H](O[C@H]6O[C@H](CO)[C@@H](O)[C@H](O)[C@H]6O)[C@H](O)[C@H]5O)[C@H](O)[C@H]4O)[C@H](O)[C@H]3O)[C@H](O)[C@H]2O)cc1 | inactive | inactive |  |
| NC(=O)[C@H](Cc1ccc(O)cc1)NC(=O)[C@H](Cc1c[nH]c2ccccc12)NC(=O)CCC(=O)Nc1ccc(O)cc1 |  |  | Ki (Alpha-glucosidase): 1400 µM |
| NC(=O)[C@H](Cc1ccc(O)cc1)NC(=O)[C@H](Cc1ccc(O)cc1)NC(=O)CCC(=O)Nc1ccc(O[C@H]2O[C@H](CO)[C@@H](O[C@H]3O[C@H](CO)[C@@H](O[C@H]4O[C@H](CO)[C@@H](O[C@H]5O[C@H](CO)[C@@H](O[C@H]6O[C@H](CO)[C@@H](O)[C@H](O)[C@H]6O)[C@H](O)[C@H]5O)[C@H](O)[C@H]4O)[C@H](O)[C@H]3O)[C@H](O)[C@H]2O)cc1 | inactive | inactive |  |
| C[C@H]1O[C@H](O[C@H]2[C@H](O)[C@@H](O)[C@@H](O[C@H]3[C@H](O)[C@@H](O)C(O)O[C@@H]3CO)O[C@@H]2CO)[C@H](O)[C@@H](O)[C@@H]1N[C@H]1C=C(CO)[C@@H](O)[C@H](O)[C@H]1O (stereo not given in full) [ACARBOSE] |  |  | Ki [3]: 4.2 µM |
| NC(=O)[C@H](Cc1ccc(O)cc1)NC(=O)[C@H](Cc1c[nH]c2ccccc12)NC(=O)CCC(=O)Nc1ccc(O[C@@H]2O[C@H](CO)[C@@H](O)[C@H](O)[C@H]2O)cc1 |  |  | Ki (Alpha-glucosidase): 110 µM |
| Alpha-glucosidase (Geobacillus stearothermophilus), P94451 (protein) MKKTWWKEGVAYQIYPRSFMDANGDGIGDLRGIIEKLDYLVELGVDIVWICPIYRSPNADNGYDISDYYAIMDEFGTMDDFDELLAQAHRRGLKIILDLVINHTSDEHPWFIESRSSRDNPKRDWYIWRDGKDGREPNNWESIFGGSAWQYDERTGQYYLHLFDVKQPDLNWENSEVRQALYDMINWWLDKGIDGFRIDAISHIKKKPGLPDLPNPKGLKYVPSFAAHMNQPGIMEYLRELKEQTFARYDIMTVGEANGVTVDEAEQWVGEENGVFHMIFQFEHLGLWKRKADGSIDVRRLKRTLTKWQKGLENRGWNALFLENHDLPRSVSTWGNDREYWAESAKALGALYFFMQGTPFIYQGQEIGMTNVQFSDIRDYRDVAALRLYELERANGRTHEEVMKIIWKTGRDNSRTPMQWSDAPNAGFTTGTPWIKVNENYRTINVEAERRDPNSVWSFYRQMIQLRKANELFVYGAYDLLLENHPSIYAYTRTLGRDRALIIVNVSDRPSLYRYDGFRLQSSDLALSNYPVRPHKNATRFKLKPYEARVYIWKE |  |  | Km [4]: 1900 µM; Vmax [4]: 0.0015 µM/s; kcat [4]: 0.76 s⁻¹; kcat/Km [5]: 400 M⁻¹ s⁻¹; kcat/Km [6]: 10000 M⁻¹ s⁻¹; kcat/Km [7]: 7600 M⁻¹ s⁻¹; Km [8]: 13 µM; Vmax [8]: 0.00025 µM/s; kcat [8]: 0.13 s⁻¹; Km [9]: 1200 µM; Vmax [9]: 0.019 µM/s; kcat [9]: 9.5 s⁻¹ |

Now from value to molecule, other results behind:

| inhibition [1] | inhibition [2] | Molecule | also measured |
| --- | --- | --- | --- |
| inactive | inactive | NC(=O)[C@H](Cc1ccc(O)cc1)NC(=O)[C@H](Cc1ccccc1)NC(=O)CCC(=O)Nc1ccc(O[C@H]2O[C@H](CO)[C@@H](O[C@H]3O[C@H](CO)[C@@H](O[C@H]4O[C@H](CO)[C@@H](O[C@H]5O[C@H](CO)[C@@H](O[C@H]6O[C@H](CO)[C@@H](O)[C@H](O)[C@H]6O)[C@H](O)[C@H]5O)[C@H](O)[C@H]4O)[C@H](O)[C@H]3O)[C@H](O)[C@H]2O)cc1 |  |
| inactive | inactive | NC(=O)[C@H](Cc1c[nH]c2ccccc12)NC(=O)[C@H](Cc1ccc(O)cc1)NC(=O)CCC(=O)Nc1ccc(O[C@H]2O[C@H](CO)[C@@H](O[C@H]3O[C@H](CO)[C@@H](O[C@H]4O[C@H](CO)[C@@H](O[C@H]5O[C@H](CO)[C@@H](O[C@H]6O[C@H](CO)[C@@H](O)[C@H](O)[C@H]6O)[C@H](O)[C@H]5O)[C@H](O)[C@H]4O)[C@H](O)[C@H]3O)[C@H](O)[C@H]2O)cc1 |  |
| inactive | inactive | NC(=O)[C@H](Cc1c[nH]c2ccccc12)NC(=O)[C@H](Cc1ccccc1)NC(=O)CCC(=O)Nc1ccc(O[C@H]2O[C@H](CO)[C@@H](O[C@H]3O[C@H](CO)[C@@H](O[C@H]4O[C@H](CO)[C@@H](O[C@H]5O[C@H](CO)[C@@H](O[C@H]6O[C@H](CO)[C@@H](O)[C@H](O)[C@H]6O)[C@H](O)[C@H]5O)[C@H](O)[C@H]4O)[C@H](O)[C@H]3O)[C@H](O)[C@H]2O)cc1 |  |
| inactive | inactive | NC(=O)[C@H](Cc1ccccc1)NC(=O)[C@H](Cc1c[nH]c2ccccc12)NC(=O)CCC(=O)Nc1ccc(O[C@H]2O[C@H](CO)[C@@H](O[C@H]3O[C@H](CO)[C@@H](O[C@H]4O[C@H](CO)[C@@H](O[C@H]5O[C@H](CO)[C@@H](O[C@H]6O[C@H](CO)[C@@H](O)[C@H](O)[C@H]6O)[C@H](O)[C@H]5O)[C@H](O)[C@H]4O)[C@H](O)[C@H]3O)[C@H](O)[C@H]2O)cc1 |  |
| inactive | inactive | NC(=O)[C@H](Cc1ccc(O)cc1)NC(=O)[C@H](Cc1c[nH]c2ccccc12)NC(=O)CCC(=O)Nc1ccc(O[C@H]2O[C@H](CO)[C@@H](O[C@H]3O[C@H](CO)[C@@H](O[C@H]4O[C@H](CO)[C@@H](O[C@H]5O[C@H](CO)[C@@H](O[C@H]6O[C@H](CO)[C@@H](O)[C@H](O)[C@H]6O)[C@H](O)[C@H]5O)[C@H](O)[C@H]4O)[C@H](O)[C@H]3O)[C@H](O)[C@H]2O)cc1 |  |
| inactive | inactive | NC(=O)[C@H](Cc1ccccc1)NC(=O)[C@H](Cc1ccc(O)cc1)NC(=O)CCC(=O)Nc1ccc(O[C@H]2O[C@H](CO)[C@@H](O[C@H]3O[C@H](CO)[C@@H](O[C@H]4O[C@H](CO)[C@@H](O[C@H]5O[C@H](CO)[C@@H](O[C@H]6O[C@H](CO)[C@@H](O)[C@H](O)[C@H]6O)[C@H](O)[C@H]5O)[C@H](O)[C@H]4O)[C@H](O)[C@H]3O)[C@H](O)[C@H]2O)cc1 |  |
